Source: ChEMBL document CHEMBL4152323, “N-(1,3,4-oxadiazol-2-yl)benzamide analogs, bacteriostatic agents against methicillin- and vancomycin-resistant bacteria” (Eur J Med Chem, 2018)
In brackets after ≈: the same amount, converted by molar mass. Activity calls are given as the source filed them. No cut-off for these calls is given here.

How the values were obtained:
[1] = system: Staphylococcus aureus; experiment: Bacteriostatic activity against Staphylococcus aureus ATCC 25923 after 20 hrs by broth microdilution method; type: functional; conditions: ATCC 25923, 20 h
Procedure, shortened: (§1)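 Broth microdilution MIC over 128 to 1 μg/mL, run alongside methicillin, linezolid and vancomycin. MIC taken as the lowest concentration with no visible growth.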

[2] = system: Staphylococcus aureus; experiment: Bacteriostatic activity against methicillin-resistant Staphylococcus aureus ATCC 33592 after 20 hrs by broth microdilution method; type: functional; conditions: ATCC 33592, 20 h; procedure, shortened: as §1
[3] = system: Enterococcus faecalis; experiment: Bacteriostatic activity against Enterococcus faecalis ATCC 29212 after 20 hrs by broth microdilution method; type: functional; conditions: ATCC 29212, 20 h; procedure, shortened: as §1
[4] = system: Enterococcus faecalis; experiment: Bacteriostatic activity against vancomycin-resistant Enterococcus faecalis ATCC 51575 after 20 hrs by broth microdilution method; type: functional; conditions: ATCC 51575, 20 h; procedure, shortened: as §1
[5] = system: Listeria monocytogenes; experiment: Bacteriostatic activity against Listeria monocytogenes ATCC 19115 after 20 hrs by broth microdilution method; type: functional; conditions: ATCC 19115, 20 h
Procedure, shortened: (§2)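 MIC by broth microdilution across 128 to 1 μg/mL in 96-well plates, 37 °C for at least 20 h. MIC is the lowest concentration with no visible growth.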

[6] = system: Staphylococcus aureus; experiment: Bacteriostatic activity against methicillin-resistant Staphylococcus aureus NRS119 clinical isolate after 20 hrs by broth microdilution method; type: functional; conditions: NRS119, 20 h; procedure, shortened: as §1
[7] = system: Staphylococcus aureus; experiment: Bacteriostatic activity against methicillin-resistant Staphylococcus aureus USA400 NRS123 clinical isolate after 20 hrs by broth microdilution method; type: functional; conditions: USA400 NRS123, 20 h; procedure, shortened: as §1
[8] = system: Staphylococcus aureus; experiment: Bacteriostatic activity against methicillin-resistant Staphylococcus aureus USA300 NRS384 clinical isolate after 20 hrs by broth microdilution method; type: functional; conditions: USA300 NRS384, 20 h; procedure, shortened: as §1
[9] = system: Staphylococcus aureus; experiment: Bacteriostatic activity against methicillin-resistant Staphylococcus aureus USA500 NRS385 clinical isolate after 20 hrs by broth microdilution method; type: functional; conditions: USA500 NRS385, 20 h; procedure, shortened: as §1
[10] = system: Staphylococcus aureus; experiment: Bacteriostatic activity against methicillin-resistant Staphylococcus aureus USA700 NRS386 clinical isolate after 20 hrs by broth microdilution method; type: functional; conditions: USA700 NRS386, 20 h; procedure, shortened: as §1
[11] = system: Staphylococcus aureus; experiment: Bacteriostatic activity against vancomycin-resistant Staphylococcus aureus VRS12 clinical isolate after 20 hrs by broth microdilution method; type: functional; conditions: VRS12, 20 h; procedure, shortened: as §1
[12] = system: Enterococcus faecium; experiment: Bacteriostatic activity against vancomycin-resistant Enterococcus faecium ATCC 700221 clinical isolate after 20 hrs by broth microdilution method; type: functional; conditions: ATCC 700221, 20 h
Procedure, shortened: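 Broth microdilution MIC over 128 to 1 μg/mL in Brain Heart Infusion broth, 37 °C for at least 20 h. MIC taken as the lowest concentration with no visible growth.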

[13] = system: Staphylococcus aureus; experiment: Bactericidal activity against methicillin-resistant Staphylococcus aureus NRS119 clinical isolate preincubated for 20 hrs followed by TSA plating and measured after 18 hrs; type: functional
[14] = system: Staphylococcus aureus; experiment: Bactericidal activity against methicillin-resistant Staphylococcus aureus USA400 NRS123 clinical isolate preincubated for 20 hrs followed by TSA plating and measured after 18 hrs; type: functional
[15] = system: Staphylococcus aureus; experiment: Bactericidal activity against methicillin-resistant Staphylococcus aureus USA300 NRS384 clinical isolate preincubated for 20 hrs followed by TSA plating and measured after 18 hrs; type: functional
[16] = system: Staphylococcus aureus; experiment: Bactericidal activity against methicillin-resistant Staphylococcus aureus USA500 NRS385 clinical isolate preincubated for 20 hrs followed by TSA plating and measured after 18 hrs; type: functional
[17] = system: Staphylococcus aureus; experiment: Bactericidal activity against methicillin-resistant Staphylococcus aureus USA700 NRS386 clinical isolate preincubated for 20 hrs followed by TSA plating and measured after 18 hrs; type: functional
[18] = system: Staphylococcus aureus; experiment: Bactericidal activity against methicillin-resistant Staphylococcus aureus USA800 NRS387 clinical isolate preincubated for 20 hrs followed by TSA plating and measured after 18 hrs; type: functional
[19] = system: Staphylococcus aureus; experiment: Bactericidal activity against vancomycin-intermediate Staphylococcus aureus NRS1 clinical isolate preincubated for 20 hrs followed by TSA plating and measured after 18 hrs; type: functional
[20] = system: Staphylococcus aureus; experiment: Bactericidal activity against vancomycin-resistant Staphylococcus aureus VRS12 clinical isolate preincubated for 20 hrs followed by TSA plating and measured after 18 hrs; type: functional
[21] = system: Enterococcus faecium; experiment: Bactericidal activity against vancomycin-resistant Enterococcus faecium ATCC 700221 clinical isolate preincubated for 20 hrs followed by TSA plating and measured after 18 hrs; type: functional
Procedure, shortened: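 MBC: 4 μL from wells with no growth in the MIC plate (Brain Heart Infusion broth, 37 °C, at least 20 h) spotted onto Tryptic Soy Agar. Read after at least 18 h at 37 °C.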

[22] = system: Staphylococcus aureus; experiment: Antibacterial activity against methicillin-resistant Staphylococcus aureus USA300 at 6 ug/ml preincubated up to12 hrs followed by agar plating and measured after 18 to 20 hrs by time-kill assay; type: functional, organism-based
[23] = system: Staphylococcus aureus; experiment: Antibacterial activity against Staphylococcus aureus assessed as growth inhibition at 16 ug/ml after 24 hrs; type: functional, organism-based
Procedure, shortened: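 S. aureus grown in Mueller Hinton Broth to early exponential phase, then exposed to compound (16 μg/mL; DMSO stocks 10 mg/mL) or DMSO in duplicate, 37 °C for 24 h. OD600 read; percent normalized OD600 = (X − media blank)/(DMSO control − media blank) × 100.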

[24] = system: Staphylococcus aureus; experiment: Bacteriostatic activity against methicillin-resistant Staphylococcus aureus USA800 NRS387 clinical isolate after 20 hrs by broth microdilution method; type: functional; conditions: USA800 NRS387, 20 h; procedure, shortened: as §1
[25] = system: Staphylococcus aureus; experiment: Bacteriostatic activity against vancomycin-intermediate Staphylococcus aureus NRS1 clinical isolate after 20 hrs by broth microdilution method; type: functional; conditions: NRS1, 20 h; procedure, shortened: as §1
[26] = system: Staphylococcus aureus; experiment: Potency index, ratio of methicillin MIC to test compound MIC for methicillin-resistant Staphylococcus aureus ATCC 33592; type: functional
[27] = system: Staphylococcus aureus; experiment: Antibacterial activity against methicillin-resistant Staphylococcus aureus USA300 at 12 ug/ml preincubated for 24 hrs followed by agar plating and measured after 18 to 20 hrs by time-kill assay relative to control; type: functional
[28] = system: Acinetobacter baumannii; experiment: Bacteriostatic activity against Acinetobacter baumannii ATCC 19606 after 20 hrs by broth microdilution method; type: functional; conditions: ATCC 19606 = CIP 70.34 = JCM 6841, 20 h; procedure, shortened: as §2
[29] = system: Klebsiella pneumoniae; experiment: Bacteriostatic activity against Klebsiella pneumoniae BAA 1706 after 20 hrs by broth microdilution method; type: functional; conditions: BAA 1706, 20 h; procedure, shortened: as §2
[30] = system: Pseudomonas aeruginosa; experiment: Bacteriostatic activity against Pseudomonas aeruginosa ATCC 15442 after 20 hrs by broth microdilution method; type: functional; conditions: ATCC 15442, 20 h; procedure, shortened: as §2
[31] = system: Escherichia coli; experiment: Bacteriostatic activity against Escherichia coli BW25113 after 20 hrs by broth microdilution method; type: functional; conditions: BW25113, 20 h; procedure, shortened: as §2
[32] = system: Escherichia coli; experiment: Bacteriostatic activity against AcrAB-tolC deficient Escherichia coli JW5503-1 after 20 hrs by broth microdilution method; type: functional; conditions: JW5503-1, 20 h; procedure, shortened: as §2
[33] = system: Staphylococcus aureus; experiment: Ratio of MIC for methicillin-resistant Staphylococcus aureus USA400 NRS123 measured after 10th to 14th passage to MIC for methicillin-resistant Staphylococcus aureus USA400 NRS123 measured prior 10th to 14th passage; type: functional
Procedure, shortened: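 MRSA USA400 (NRS123) passaged serially, once a day, over 14 passages in two weeks. Broth microdilution MIC of test agent and ciprofloxacin measured after each passage. A four-fold MIC shift taken as resistance.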

[34] = Ratio of non toxic concentration for mouse J774 cells to MIC for methicillin-resistant Staphylococcus aureus ATCC 33592; type: toxicity
[35] = Ratio of non toxic concentration for human Caco2 cells to MIC for methicillin-resistant Staphylococcus aureus ATCC 33592; type: toxicity; conditions: Caco-2 cells
[36] = system: Staphylococcus aureus; experiment: Antibacterial activity against methicillin-resistant Staphylococcus aureus USA300 in BALB/c mouse wound infection model assessed as reduction in bacterial burden in wound at 2% administered topically bid for 5 days relative to control; type: functional; set-up: scale not given: the % may be the effect or the level left
Procedure, shortened: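 Female BALB/c mice, eight weeks old, n = 5 per group, injected intradermally with 40 μL of 1.32×10^9 CFU/mL MRSA USA300. Once an abscess or open wound formed, it was treated topically twice daily for five days with 2% agent in petroleum jelly, with vehicle as control. Wound tissue excised 12 h after the last dose, homogenized in PBS, diluted and plated on mannitol salt agar for 16 h or more at 37 °C. CFU reduction calculated against vehicle.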

[37] = system: J774; experiment: Cytotoxicity against mouse J774 cells assessed as decrease in cell viability up to 128 ug/ml after 24 hrs by MTS assay; type: cell-based; conditions: j774, 24 h
[38] = system: Caco-2; experiment: Cytotoxicity against human Caco2 cells assessed as decrease in cell viability up to 128 ug/ml after 24 hrs by MTS assay; type: cell-based; conditions: caco-2, 24 h
Procedure, shortened: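 Caco-2 cells were grown in DMEM with 20% FBS, 1X non-essential amino acids and penicillin-streptomycin at 37 °C, 5% CO2. Viability is % of DMSO-treated cells.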

[39] = system: Enterococcus faecalis; experiment: Potency index, ratio of vancomycin MIC to test compound MIC for vancomycin-resistant Enterococcus faecalis ATCC 51575
[40] = system: Staphylococcus aureus; experiment: Bacteriostatic activity against methicillin-resistant Staphylococcus aureus USA400 NRS123 measured over 14 days by broth microdilution method

| SMILES | MIC [1] [µg/mL] | MIC [2] [µg/mL] | MIC [3] [µg/mL] | MIC [4] [µg/mL] | MIC [5] [µg/mL] | MIC [6] [µg/mL] | MIC [7] [µg/mL] | MIC [8] [µg/mL] | MIC [9] [µg/mL] | MIC [10] [µg/mL] | MIC [11] [µg/mL] | MIC [12] [µg/mL] | MBC [13] [µg/mL] | MBC [14] [µg/mL] | MBC [15] [µg/mL] | MBC [16] [µg/mL] | MBC [17] [µg/mL] | MBC [18] [µg/mL] | MBC [19] [µg/mL] | MBC [20] [µg/mL] | further results |
| --- | --- | --- | --- | --- | --- | --- | --- | --- | --- | --- | --- | --- | --- | --- | --- | --- | --- | --- | --- | --- | --- |
| CN[C@H](CC(C)C)C(=O)N[C@H]1C(=O)N[C@@H](CC(N)=O)C(=O)N[C@H]2C(=O)N[C@H]3C(=O)N[C@H](C(=O)N[C@H](C(=O)O)c4cc(O)cc(O)c4-c4cc3ccc4O)[C@H](O)c3ccc(c(Cl)c3)Oc3cc2cc(c3O[C@@H]2O[C@H](CO)[C@@H](O)[C@H](O)[C@H]2O[C@H]2C[C@](C)(N)[C@H](O)[C@H](C)O2)Oc2ccc(cc2Cl)[C@H]1O [VANCOMYCIN] | 1 to 2 (≈ 0.69 to 1.38 µM) | 1 to 2 (≈ 0.69 to 1.38 µM) | 2 (≈ 1.38 µM) | > 128 | 1 (≈ 0.69 µM) | ≤ 1 | ≤ 1 | ≤ 1 | ≤ 1 | ≤ 1 | > 128 | > 128 | ≤ 1 | ≤ 1 | ≤ 1 | 2 (≈ 1.38 µM) | ≤ 1 | 2 (≈ 1.38 µM) | 4 (≈ 2.76 µM) | > 128 | MBC [21]: > 128 µg/mL; Activity [22]: Active |
| C[C@@H]1C[C@H](C)CN(S(=O)(=O)c2ccc(C(=O)Nc3nnc(-c4cccs4)o3)cc2)C1 (mixture of isomers) | 2 to 4 | 2 to 4 | 4 | 4 | 4 | 2 | 2 | 2 | 2 | 2 | 2 | 2 | > 128 | > 128 | > 128 | > 128 | > 128 | > 128 | > 128 | > 128 | growth inhibition (GI) [23]: Active; MIC [24]: 2 µg/mL; MIC [25]: 2 µg/mL; MBC [21]: 128 µg/mL; Ratio [26]: > 64; Activity [27]: 2.01 deltalog10CFU/ml; MIC [28]: 128 µg/mL; MIC [29]: > 128 µg/mL; MIC [30]: > 128 µg/mL; MIC [31]: > 128 µg/mL; MIC [32]: 2 µg/mL; Ratio [33]: 1; selectivity ratio [34]: 63; selectivity ratio [35]: 63; Activity [36]: 72.41%; Activity [37]: Non-Toxic; Activity [38]: Non-Toxic; Ratio [39]: >32; Activity [40]: Active |
